# Measurements as given in ChEMBL document CHEMBL4354804, “Discovery of a New Isoxazole-3-hydroxamate-Based Histone Deacetylase 6 Inhibitor SS-208 with Antitumor Activity in Syngeneic Melanoma Mouse Models” (J Med Chem, 2019).
# How the values were obtained:
# [1] = Cytotoxicity against mouse SM1 cells at 100 nM by ApoTox-Glo triplex assay; type: cell-based; settings: 0.1 µM
# How it was run: (§1)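 SM1 cells treated with HDAC inhibitors, with pan-HDACi and assay controls on every plate. ApoTox-Glo triplex readout: viability fluorescence 400Ex/505Em, cytotoxicity fluorescence 485Ex/520Em, then caspase 3/7 reagent read by luminescence for apoptosis.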
# [2] = Induction of apoptosis in mouse SM1 cells at 100 nM by caspase3/7 reagent based luminescence assay; type: cell-based; settings: 0.1 µM; how it was run: as §1
# Homo sapiens [3] = organism: Homo sapiens; assay: Selectivity index, ratio of IC50 for recombinant full length C-terminal His/FLAG tagged human HDAC1 (1 to 482 residues) expressed in baculovirus infected sf9 insect cells using p53 (379 to 382 residues) derived fluorogenic peptide RHKKAc as substrate preincubated for 5 to 10 mins followed by …
# [4] = Half life in human liver microsomes in presence of NADPH; type: ADME, Microsome
# How it was run: (§2)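 Liver microsomal stability in mouse and human microsomes with NADPH; half-life in minutes.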
# [5] = Half life in mouse liver microsomes in presence of NADPH; type: ADME, Microsome; how it was run: as §2
# Salmonella typhimurium [6] = assay: Genotoxicity against Salmonella Typhimurium TA97A assessed as revertant colonies at 0.075 to 250 ug/well by Ames test; type: toxicity, organism-based; settings: salmonella enterica subsp. enterica serovar typhimurium
# Salmonella typhimurium [7] = assay: Genotoxicity against Salmonella Typhimurium TA97A assessed as revertant colonies at 0.075 to 250 ug/well in presence of mammalian microsomal enzyme S9 mix by Ames test; type: toxicity, organism-based; settings: salmonella enterica subsp. enterica serovar typhimurium
# Salmonella typhimurium [8] = assay: Genotoxicity against Salmonella Typhimurium TA1537 assessed as revertant colonies at 0.075 to 250 ug/well by Ames test; type: toxicity, organism-based; settings: salmonella enterica subsp. enterica serovar typhimurium
# Salmonella typhimurium [9] = assay: Genotoxicity against Salmonella Typhimurium TA1537 assessed as revertant colonies at 0.075 to 250 ug/well in presence of mammalian microsomal enzyme S9 mix by Ames test; type: toxicity, organism-based; settings: salmonella enterica subsp. enterica serovar typhimurium
# Histone deacetylase 1 [10] = target: T1, Histone deacetylase 1 (Homo sapiens, UniProt Q13547); assay: Inhibition of human recombinant HDAC1 using fluorogenic substrate incubated for 15 mins by fluorescence assay
# T1 sequence (Q13547 whole entry): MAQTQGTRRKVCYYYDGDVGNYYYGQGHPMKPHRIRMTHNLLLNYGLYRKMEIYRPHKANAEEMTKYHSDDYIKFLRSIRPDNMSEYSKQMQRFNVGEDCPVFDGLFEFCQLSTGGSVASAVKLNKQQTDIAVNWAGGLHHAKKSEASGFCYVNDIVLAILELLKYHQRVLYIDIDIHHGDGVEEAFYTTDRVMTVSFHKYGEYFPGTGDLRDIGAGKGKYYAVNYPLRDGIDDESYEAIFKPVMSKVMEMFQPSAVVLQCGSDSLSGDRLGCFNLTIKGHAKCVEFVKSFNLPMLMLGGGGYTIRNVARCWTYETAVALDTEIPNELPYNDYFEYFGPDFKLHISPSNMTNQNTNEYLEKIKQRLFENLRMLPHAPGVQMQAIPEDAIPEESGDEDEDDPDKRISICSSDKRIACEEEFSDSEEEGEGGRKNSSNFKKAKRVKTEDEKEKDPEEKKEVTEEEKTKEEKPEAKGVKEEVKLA
# [11] = target: T2, Protein deacetylase HDAC6 (Homo sapiens, UniProt Q9UBN7); assay: Inhibition of human recombinant HDAC6 using fluorogenic substrate incubated for 30 mins by fluorescence assay
# T2 sequence (Q9UBN7 whole entry): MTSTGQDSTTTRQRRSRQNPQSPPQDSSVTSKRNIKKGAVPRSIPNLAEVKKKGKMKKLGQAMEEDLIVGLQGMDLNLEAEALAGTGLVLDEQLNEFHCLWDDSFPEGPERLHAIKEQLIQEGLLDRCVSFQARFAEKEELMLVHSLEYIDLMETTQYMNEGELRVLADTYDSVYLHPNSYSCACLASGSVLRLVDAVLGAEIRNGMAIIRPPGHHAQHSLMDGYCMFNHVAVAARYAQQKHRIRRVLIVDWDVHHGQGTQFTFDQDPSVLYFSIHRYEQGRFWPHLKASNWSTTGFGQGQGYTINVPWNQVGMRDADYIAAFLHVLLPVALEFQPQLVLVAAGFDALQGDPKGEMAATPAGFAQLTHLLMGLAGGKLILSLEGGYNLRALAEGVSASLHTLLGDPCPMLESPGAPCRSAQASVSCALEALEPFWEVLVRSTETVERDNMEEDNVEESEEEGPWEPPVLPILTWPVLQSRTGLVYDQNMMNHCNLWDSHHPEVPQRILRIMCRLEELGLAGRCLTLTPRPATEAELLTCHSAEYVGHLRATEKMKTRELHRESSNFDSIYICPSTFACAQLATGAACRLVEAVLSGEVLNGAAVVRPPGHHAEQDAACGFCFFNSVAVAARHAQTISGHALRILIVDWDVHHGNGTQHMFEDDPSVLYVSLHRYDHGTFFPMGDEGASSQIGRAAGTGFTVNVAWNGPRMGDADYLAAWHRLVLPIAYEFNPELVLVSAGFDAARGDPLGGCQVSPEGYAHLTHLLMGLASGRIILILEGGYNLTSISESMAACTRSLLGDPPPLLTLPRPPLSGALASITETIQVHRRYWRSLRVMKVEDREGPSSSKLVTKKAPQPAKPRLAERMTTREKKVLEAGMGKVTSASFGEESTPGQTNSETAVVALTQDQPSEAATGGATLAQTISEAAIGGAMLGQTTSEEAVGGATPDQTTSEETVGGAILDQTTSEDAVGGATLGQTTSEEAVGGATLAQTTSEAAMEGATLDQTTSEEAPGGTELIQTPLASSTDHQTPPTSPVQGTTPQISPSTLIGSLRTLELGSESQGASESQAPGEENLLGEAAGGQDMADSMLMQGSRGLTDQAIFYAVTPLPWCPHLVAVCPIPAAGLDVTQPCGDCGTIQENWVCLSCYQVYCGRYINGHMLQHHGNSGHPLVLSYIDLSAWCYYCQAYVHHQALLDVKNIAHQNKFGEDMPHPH
# Homo sapiens [12] = organism: Homo sapiens; assay: Selectivity index, ratio of IC50 for inhibition of human recombinant HDAC1 using fluorogenic substrate incubated for 15 mins by fluorescence assay to IC50 for inhibition of human recombinant HDAC6 using fluorogenic substrate incubated for 30 mins by fluorescence assay
# Histone deacetylase 1 [13] = target: T1, Histone deacetylase 1; assay: Inhibition of human recombinant HDAC1 using fluorogenic HDAC substrate by fluorescence assay
# How it was run: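 Human full-length recombinant HDAC1 expressed in Sf9 cells via baculovirus. Substrate was the fluorogenic acetylated p53 379-382 peptide RHKKAc (50 µM) in pH 8.0 Tris buffer with NaCl, KCl, MgCl2, BSA and 1% DMSO final. Enzyme and compound were preincubated 5-10 min, then reacted 2 h at 30 °C. Developer plus TSA stopped the reaction; endpoint fluorescence was read.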
# Histone deacetylase 1 [14] = target: T1, Histone deacetylase 1; assay: (§3) Inhibition of recombinant full length C-terminal His/FLAG tagged human HDAC1 (1 to 482 residues) expressed in baculovirus infected sf9 insect cells using p53 (379 to 382 residues) derived fluorogenic peptide RHKKAc as substrate preincubated for 5 to 10 mins followed by substrate addition and further incubated for 2 hrs by fluorescence assay
# [15] = target: T2, Protein deacetylase HDAC6; assay: as §3, with “N-terminal GST-tagged” for “full length C-terminal His/FLAG tagged”, “HDAC6” for “HDAC1”, “1215” for “482”
# Histone deacetylase 1 [16] = target: T1, Histone deacetylase 1; assay: Inhibition of recombinant human HDAC1 expressed in HEK293T/17 cells using Ac-GAK(Ac)-AMC as substrate preincubated for 10 mins followed by substrate addition and measured after 30 mins by fluorescence-based assay
# How it was run: (§4)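 Human HDACs expressed as Strep-tagged fusions in transiently transfected HEK293/T17 cells, purified by Strep-Tactin. Substrate at 10 µM: Ac-GAK(Ac)-AMC for HDAC1/6, Boc-Lys(TFA)-AMC for the others. Reaction 30 min at 37 °C, trypsin stop, fluorescence 365/440 nm. 10-point 3-fold series from 100 µM, mean of two experiments.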
# Histone deacetylase 4 = Histone deacetylase 4 (Homo sapiens, UniProt P56524); assay: Inhibition of recombinant human HDAC4 expressed in HEK293T/17 cells using Boc-Lys(TFA)-AMC as substrate preincubated for 10 mins followed by substrate addition and measured after 30 mins by fluorescence-based assay; how it was run: as §4
# Histone deacetylase 4, sequence (P56524 whole entry): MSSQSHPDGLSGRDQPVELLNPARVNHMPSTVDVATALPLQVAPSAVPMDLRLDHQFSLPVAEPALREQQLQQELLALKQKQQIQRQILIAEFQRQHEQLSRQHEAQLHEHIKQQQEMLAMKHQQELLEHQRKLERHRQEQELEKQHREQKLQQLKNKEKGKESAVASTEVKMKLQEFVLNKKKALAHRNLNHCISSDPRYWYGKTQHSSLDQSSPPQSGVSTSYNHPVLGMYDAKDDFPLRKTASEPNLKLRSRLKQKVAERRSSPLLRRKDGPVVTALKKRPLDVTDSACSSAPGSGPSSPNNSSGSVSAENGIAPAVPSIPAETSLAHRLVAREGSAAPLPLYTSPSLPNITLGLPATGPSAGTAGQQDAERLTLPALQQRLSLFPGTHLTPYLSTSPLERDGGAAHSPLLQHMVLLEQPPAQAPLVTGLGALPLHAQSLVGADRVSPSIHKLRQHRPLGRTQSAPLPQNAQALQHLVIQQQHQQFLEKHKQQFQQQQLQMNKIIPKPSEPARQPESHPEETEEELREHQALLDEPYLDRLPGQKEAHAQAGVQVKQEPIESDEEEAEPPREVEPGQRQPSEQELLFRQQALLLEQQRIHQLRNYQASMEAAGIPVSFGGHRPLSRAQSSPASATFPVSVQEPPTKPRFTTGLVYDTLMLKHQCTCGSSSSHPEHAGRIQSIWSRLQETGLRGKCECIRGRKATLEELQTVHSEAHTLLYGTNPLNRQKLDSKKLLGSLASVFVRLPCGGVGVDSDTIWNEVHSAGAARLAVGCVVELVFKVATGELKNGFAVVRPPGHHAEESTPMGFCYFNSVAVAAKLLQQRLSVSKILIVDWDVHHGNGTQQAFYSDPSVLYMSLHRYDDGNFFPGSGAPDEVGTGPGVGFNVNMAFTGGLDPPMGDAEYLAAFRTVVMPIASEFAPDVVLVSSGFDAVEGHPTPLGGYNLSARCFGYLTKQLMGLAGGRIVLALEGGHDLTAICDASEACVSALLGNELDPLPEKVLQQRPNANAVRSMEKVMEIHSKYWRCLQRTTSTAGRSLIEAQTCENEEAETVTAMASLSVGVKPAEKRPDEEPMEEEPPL
# Histone deacetylase 5 = Histone deacetylase 5 (Homo sapiens, UniProt Q9UQL6); assay: Inhibition of recombinant human HDAC5 expressed in HEK293T/17 cells using Boc-Lys(TFA)-AMC as substrate preincubated for 10 mins followed by substrate addition and measured after 30 mins by fluorescence-based assay; how it was run: as §4
# Histone deacetylase 5, sequence (Q9UQL6 whole entry): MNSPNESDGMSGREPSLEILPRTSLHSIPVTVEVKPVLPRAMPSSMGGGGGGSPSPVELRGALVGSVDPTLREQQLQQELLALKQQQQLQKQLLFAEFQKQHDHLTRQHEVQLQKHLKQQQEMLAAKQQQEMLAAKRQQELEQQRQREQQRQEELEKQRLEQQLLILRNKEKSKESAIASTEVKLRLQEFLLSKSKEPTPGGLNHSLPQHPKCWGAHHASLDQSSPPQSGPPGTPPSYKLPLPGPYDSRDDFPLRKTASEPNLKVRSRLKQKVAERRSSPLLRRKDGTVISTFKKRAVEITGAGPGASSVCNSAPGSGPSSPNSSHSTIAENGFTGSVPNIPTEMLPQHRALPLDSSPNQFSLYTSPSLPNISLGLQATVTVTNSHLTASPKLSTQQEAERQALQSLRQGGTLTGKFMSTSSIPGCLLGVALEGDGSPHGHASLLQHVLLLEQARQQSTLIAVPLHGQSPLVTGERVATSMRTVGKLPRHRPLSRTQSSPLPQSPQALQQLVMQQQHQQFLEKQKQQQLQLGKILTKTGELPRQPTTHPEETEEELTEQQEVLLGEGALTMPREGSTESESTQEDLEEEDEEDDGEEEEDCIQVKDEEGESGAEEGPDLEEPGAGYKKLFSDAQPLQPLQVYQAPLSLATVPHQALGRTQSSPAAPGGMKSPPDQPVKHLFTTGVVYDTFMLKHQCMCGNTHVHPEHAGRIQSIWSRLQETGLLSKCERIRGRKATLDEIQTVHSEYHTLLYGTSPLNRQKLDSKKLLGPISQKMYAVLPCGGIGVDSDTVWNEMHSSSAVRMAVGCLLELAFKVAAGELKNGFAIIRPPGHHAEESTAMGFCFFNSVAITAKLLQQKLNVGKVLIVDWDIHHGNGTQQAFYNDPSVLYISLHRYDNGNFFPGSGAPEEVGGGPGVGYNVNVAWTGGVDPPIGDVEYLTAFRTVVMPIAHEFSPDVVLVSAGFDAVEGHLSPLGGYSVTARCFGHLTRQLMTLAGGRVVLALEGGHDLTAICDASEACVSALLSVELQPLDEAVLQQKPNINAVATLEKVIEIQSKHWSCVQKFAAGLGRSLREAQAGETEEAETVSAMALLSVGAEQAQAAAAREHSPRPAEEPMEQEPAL
# [17] = target: T2, Protein deacetylase HDAC6; assay: Inhibition of recombinant human HDAC6 expressed in HEK293T/17 cells using Ac-GAK(Ac)-AMC as substrate preincubated for 10 mins followed by substrate addition and measured after 30 mins by fluorescence-based assay
# Histone deacetylase 8 = target: T3, Histone deacetylase 8 (Homo sapiens, UniProt Q9BY41); assay: Inhibition of recombinant human HDAC8 expressed in HEK293T/17 cells using Boc-Lys(TFA)-AMC as substrate preincubated for 10 mins followed by substrate addition and measured after 30 mins by fluorescence-based assay; how it was run: as §4
# T3 sequence (Q9BY41 whole entry): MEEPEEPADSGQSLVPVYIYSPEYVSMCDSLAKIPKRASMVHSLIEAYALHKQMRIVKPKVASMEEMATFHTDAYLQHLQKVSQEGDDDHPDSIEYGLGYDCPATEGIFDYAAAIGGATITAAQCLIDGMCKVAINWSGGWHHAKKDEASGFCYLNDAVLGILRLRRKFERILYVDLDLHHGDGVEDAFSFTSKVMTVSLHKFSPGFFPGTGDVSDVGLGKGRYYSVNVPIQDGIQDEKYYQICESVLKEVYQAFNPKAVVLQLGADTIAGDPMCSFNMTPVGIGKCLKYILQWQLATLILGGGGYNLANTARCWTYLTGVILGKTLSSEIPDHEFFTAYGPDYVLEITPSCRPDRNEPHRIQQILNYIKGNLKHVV
# Histone deacetylase 9 = Histone deacetylase 9 (Homo sapiens, UniProt Q9UKV0); assay: Inhibition of recombinant human HDAC9 expressed in HEK293T/17 cells using Boc-Lys(TFA)-AMC as substrate preincubated for 10 mins followed by substrate addition and measured after 30 mins by fluorescence-based assay; how it was run: as §4
# Histone deacetylase 9, sequence (Q9UKV0 whole entry): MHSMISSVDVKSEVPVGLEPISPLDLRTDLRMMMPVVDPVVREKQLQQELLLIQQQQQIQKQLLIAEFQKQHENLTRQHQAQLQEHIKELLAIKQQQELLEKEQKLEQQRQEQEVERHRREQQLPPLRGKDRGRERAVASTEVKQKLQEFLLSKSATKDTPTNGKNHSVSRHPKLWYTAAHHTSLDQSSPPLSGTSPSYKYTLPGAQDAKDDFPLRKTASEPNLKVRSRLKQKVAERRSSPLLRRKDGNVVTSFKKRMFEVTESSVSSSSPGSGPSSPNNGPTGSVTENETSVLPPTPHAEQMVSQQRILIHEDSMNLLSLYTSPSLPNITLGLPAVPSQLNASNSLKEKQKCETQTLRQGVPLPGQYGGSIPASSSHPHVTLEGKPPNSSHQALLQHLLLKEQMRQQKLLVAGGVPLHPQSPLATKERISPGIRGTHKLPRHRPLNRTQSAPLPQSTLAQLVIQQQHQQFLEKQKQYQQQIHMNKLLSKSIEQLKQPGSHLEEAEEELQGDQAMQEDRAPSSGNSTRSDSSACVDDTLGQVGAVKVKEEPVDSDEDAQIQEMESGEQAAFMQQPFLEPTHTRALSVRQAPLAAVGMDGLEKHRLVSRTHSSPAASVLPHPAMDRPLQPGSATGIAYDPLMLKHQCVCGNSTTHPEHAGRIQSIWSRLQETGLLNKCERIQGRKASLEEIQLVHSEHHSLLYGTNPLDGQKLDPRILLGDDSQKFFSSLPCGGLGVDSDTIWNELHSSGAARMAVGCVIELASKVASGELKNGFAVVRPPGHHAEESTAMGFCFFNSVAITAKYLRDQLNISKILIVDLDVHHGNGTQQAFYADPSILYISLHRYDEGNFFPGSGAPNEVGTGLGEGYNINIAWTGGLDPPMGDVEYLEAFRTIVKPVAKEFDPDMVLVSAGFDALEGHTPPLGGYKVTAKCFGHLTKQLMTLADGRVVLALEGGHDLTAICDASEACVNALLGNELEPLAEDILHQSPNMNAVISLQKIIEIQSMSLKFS
# Histone deacetylase 11 = target: T4, Histone deacetylase 11 (Homo sapiens, UniProt Q96DB2); assay: Inhibition of recombinant human HDAC11 expressed in HEK293T/17 cells using Boc-Lys(TFA)-AMC as substrate preincubated for 10 mins followed by substrate addition and measured after 30 mins by fluorescence-based assay; how it was run: as §4
# T4 sequence (Q96DB2 whole entry): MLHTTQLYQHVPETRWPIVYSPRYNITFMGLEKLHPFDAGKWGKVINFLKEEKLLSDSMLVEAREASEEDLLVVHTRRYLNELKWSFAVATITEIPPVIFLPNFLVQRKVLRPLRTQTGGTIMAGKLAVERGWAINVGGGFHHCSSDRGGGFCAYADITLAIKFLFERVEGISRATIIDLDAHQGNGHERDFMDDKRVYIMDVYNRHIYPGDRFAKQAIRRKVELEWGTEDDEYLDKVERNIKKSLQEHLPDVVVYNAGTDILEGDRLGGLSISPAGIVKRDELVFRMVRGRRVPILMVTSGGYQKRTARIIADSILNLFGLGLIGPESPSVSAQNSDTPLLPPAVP
compound,measurement,setting,value
Cc1[nH]c2ccccc2c1CCNCc1ccc(/C=C/C(=O)NO)cc1 [PANOBINOSTAT],Activity,[1],Toxic
same,Activity,[2],Toxic
CC(C)(C)OC(=O)Nc1ccc(-c2cc(C(=O)NCCc3cc(C(=O)NO)no3)no2)cc1,Ratio IC50,Homo sapiens [3],2820
same,half-life,[4],85 min
same,half-life,[5],16 min
same,Activity,Salmonella typhimurium [6],Non-Toxic
same,Activity,Salmonella typhimurium [7],Non-Toxic
same,Activity,Salmonella typhimurium [8],Non-Toxic
same,Activity,Salmonella typhimurium [9],Non-Toxic
O=C(NO)c1ccc(CNCc2csc3ccccc23)cc1,IC50,Histone deacetylase 1 [10],7500 nM
same,IC50,[11],14 nM
same,Ratio IC50,Homo sapiens [12],535
CN(Cc1ccc(C(=O)NO)cc1F)CC12CC3CC(CC(C3)C1)C2,IC50,Histone deacetylase 1 [13],> 1000 nM
O=C(NO)c1ccc(CNC(=O)c2ccc(Cl)c(Cl)c2)cc1,IC50,Histone deacetylase 1 [14],200 nM
same,IC50,[15],28 nM
same,IC50,Histone deacetylase 1 [16],34 nM
same,IC50,Histone deacetylase 4,3530 nM
same,IC50,Histone deacetylase 5,3120 nM
same,IC50,[17],2 nM
same,IC50,Histone deacetylase 8,920 nM
same,IC50,Histone deacetylase 9,3070 nM
same,IC50,Histone deacetylase 11,1050 nM
